Values after ≈ are worked out from the molar mass of the structure shown.
system: Radical scavenging activity; test: Antioxidant activity assessed as DPPH free radical scavenging activity after 30 mins; format: functional
Outline: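 Test samples in EtOH mixed with 100 µM ethanolic DPPH and incubated at 37 °C for 30 min. Absorbance was read at 515 nm. Percent inhibition was calculated against an ethanol-treated control. IC50 is the sample concentration that scavenges 50% of DPPH radicals.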

Structure (SMILES) | IC50
COC(=O)c1cc(O)c(O[C@@H]2O[C@H](CO)[C@@H](O)[C@H](O)[C@H]2O)c(O)c1 | > 100 µg/mL
COC(=O)c1cc(O)c(O)c(O[C@@H]2O[C@H](COC(=O)c3cc(O)c(O)c(O)c3)[C@@H](O)[C@H](O)[C@H]2O)c1 | 4.9 µg/mL (≈ 9.83 µM)
COC(=O)c1cc(O)c(O)c(O[C@@H]2O[C@H](CO)[C@@H](O)[C@H](O)[C@H]2O)c1 | 4.6 µg/mL (≈ 13.3 µM)
O=C1CCc2ccc(O)c(c2)-c2cc(ccc2O)C[C@H](O)[C@H](O)[C@H]1O [CARPINONTRIOL B] | 80.2 µg/mL (≈ 233 µM)
O=C1C[C@@H](O)[C@@H](O)Cc2ccc(O)c(c2)-c2cc(ccc2O)C[C@H]1O [CARPINONTRIOLS A] | > 100 µg/mL
O=C1CC[C@H](O)Cc2ccc(O)c(c2)-c2cc(ccc2O)C[C@H]1O [CASUARINONDIOL] | > 100 µg/mL
Oc1cc(O)c2c(c1)O[C@H](c1ccc(O)c(O)c1)[C@@H](O)C2 [CIANIDANOL] | 2.7 µg/mL (≈ 9.3 µM)
O=C(O[C@@H]1Cc2c(O)cc(O)cc2O[C@@H]1c1cc(O)c(O)c(O)c1)c1cc(O)c(O)c(O)c1 [EPIGALOCATECHIN GALLATE] | 2.7 µg/mL (≈ 5.89 µM)
COC(=O)c1cc(O)c(O)c(O)c1 [GALLIC ACID METHYL ESTER] | 4.9 µg/mL (≈ 26.6 µM)
Oc1ccc(/C=C/c2cc(O)cc(O)c2)cc1 [RESVERATROL] | 16.2 µg/mL (≈ 71 µM)
